Test results reported in ChEMBL document CHEMBL1123619, “Isothiourea derivatives of 6-phenyl-2,3,5,6-tetrahydroimidazo[2,1-b]thiazole with broad-spectrum anthelmintic activity” (J Med Chem, 1987).

Experiments:
Mus musculus [1] = test: Nematocidal against Nematospiroides dubius in mouse was determined at 25 mg/kg peroral dose of compound; type: functional; details: route oral
Summary of the method: (§1)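 Seven-week-old female LACA mice infected orally with 100 N. dubius L3 larvae; single gavage dose given at day 10 of infection, groups of four mice; necropsy 4 days later; percent activity from worm burdens of treated versus untreated groups.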

Mus musculus [2] = test: Nematocidal activity against Nematospiroides dubius induced necropsy in mouse, after oral administration of 100 mg/kg of the compound; type: functional; summary of the method: as §1
Ovis aries [3] = test: Antihelmethic activity expressed as the percentage of worms eliminated in the feces in sheep large bowel at subcuteneous dose of 30 mg/kg against chabertia ovina.; type: functional
Summary of the method: (§2)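 Sheep given a single dose, oral or subcutaneous. Total daily feces collected for 4 days after treatment and examined for expelled worms. Necropsy at day 7 after dosing; lungs, liver and gastrointestinal tract removed and remaining worms identified. Activity calculated by comparing worms passed in feces with those remaining at autopsy. Single animals per test unless otherwise indicated.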

Ovis aries [4] = test: Antihelmethic activity expressed as the percentage of worms eliminated in the feces in sheep small intestine at peroral dose of 15 mg/kg against Capillaria species.; type: functional; details: route oral; summary of the method: as §2
Ovis aries [5] = test: Toxic activity expressed as the percentage against liver fluke in the sheep at 15 mg/kg peroral administration of dose; type: ADME, organism-based; parameters: dose 15 mg/kg, route oral; details: in vivo, po
Summary of the method: (§3)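 Fasciola hepatica in sheep, controlled test; animals necropsied only when fecal egg count fell; postmortem fluke burdens compared with untreated control sheep (10 controls).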

Ovis aries [6] = test: Antihelmethic activity expressed as the percentage of worms eliminated in the feces in sheep abomasum at subcuteneous dose of 30 mg/kg against Trichostrongylus axei; type: functional; summary of the method: as §2
Ovis aries [7] = test: Toxic activity expressed as the percentage against liver fluke in the sheep at 30 mg/kg peroral administration of dose; type: ADME, organism-based; parameters: dose 30 mg/kg, route oral; details: in vivo, po; summary of the method: as §3
Ovis aries [8] = test: Antihelmethic activity expressed as the percentage of worms eliminated in the feces in sheep large bowel at peroral dose of 30 mg/kg against Trichuris ovis.; type: functional; details: route oral; summary of the method: as §2
Mus musculus [9] = test: Nematocidal activity against Nematospiroides dubius induced necropsy in mouse, after oral administration of 100 mg/kg; type: functional; summary of the method: as §1
Ovis aries [10] = test: Antihelmethic activity expressed as the percentage of worms eliminated in the feces in sheep small intestine at subcuteneous dose of 30 mg/kg against Strongyloides papillosus; type: functional; summary of the method: as §2
Ovis aries [11] = test: Antihelmethic activity expressed as the percentage of worms eliminated in the feces in sheep abomasum at peroral dose of 15 mg/kg against Trichostrongylus axei; type: functional; details: route oral; summary of the method: as §2
Ovis aries [12] = test: Antihelmethic activity expressed as the percentage of worms eliminated in the feces in sheep small intestine at peroral dose of 15 mg/kg against Strongyloides papillosus; type: functional; details: route oral; summary of the method: as §2
Felis catus = test: Antihelmethic activity expressed as the percentage of worms eliminated in the feces in cat tapeworm at peroral dose of 30 mg/kg; worms expelled and no futher segments appeared in the feces for the duration of the test; type: functional, organism-based; parameters: dose 30 mg/kg
Mus musculus [13] = test: Nematocidal against Nematospiroides dubius in mouse was determined at 100 mg/kg peroral dose of compound; type: functional; details: route oral; summary of the method: as §1
Ovis aries [14] = test: Antihelmethic activity expressed as the percentage of worms eliminated in the feces in sheep small intestine at peroral dose of 30 mg/kg against Strongyloides papillosus; type: functional; details: route oral; summary of the method: as §2

## CS/C(=N\c1cccc(C2CN3CCSC3=N2)c1)Nc1ccc(C#N)cc1 (stereo not given)
Mus musculus [1]
  Activity: 68
Mus musculus [2]
  Activity: 100%
Ovis aries [3]
  Activity: 96%
Ovis aries [4]
  Activity: 0%
Ovis aries [5]
  Activity: 83%
Ovis aries [6]
  Activity: 100%
Ovis aries [7]
  Activity: 97%
Ovis aries [8]
  Activity: 100%
Mus musculus [9]
  Reduction: 99%
Ovis aries [10]
  Activity: 100%
Ovis aries [11]
  Activity: 92%
Ovis aries [12]
  Activity: 100%
Felis catus
  Activity: no toxic symptoms
Mus musculus [13]
  Activity: 100
Ovis aries [14]
  Activity: 100%
